In the M2OR odorant receptor database:
Changes are numbered by the printed parent chain.

What was measured:
Settings in all cases: stereoisomer not certain
[1] = biological target: T1, OR4S2 (Homo sapiens) (UniProt Q8NH73)
T1 sequence (whole entry): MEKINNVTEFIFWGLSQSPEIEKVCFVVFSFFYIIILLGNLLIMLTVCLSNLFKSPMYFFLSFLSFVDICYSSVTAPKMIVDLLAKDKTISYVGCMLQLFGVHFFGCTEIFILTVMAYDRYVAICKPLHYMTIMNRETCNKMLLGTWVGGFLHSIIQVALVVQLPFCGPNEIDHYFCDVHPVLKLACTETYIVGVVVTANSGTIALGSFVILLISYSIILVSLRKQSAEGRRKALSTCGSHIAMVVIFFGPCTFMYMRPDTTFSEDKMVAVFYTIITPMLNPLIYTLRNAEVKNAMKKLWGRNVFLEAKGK
Outline: (§1)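 Transient luciferase assays in mammalian cell lines were common, though methods varied by source. The values come from published papers and their supplementary material, with extra details from the original authors when needed. Responsive refers to a measured signal the original authors judged statistically different from baseline, and non-responsive (inactive) to the remainder.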

[2] = biological target: T2, OR4X1 (Homo sapiens) (UniProt Q8NH49)
T2 sequence (whole entry): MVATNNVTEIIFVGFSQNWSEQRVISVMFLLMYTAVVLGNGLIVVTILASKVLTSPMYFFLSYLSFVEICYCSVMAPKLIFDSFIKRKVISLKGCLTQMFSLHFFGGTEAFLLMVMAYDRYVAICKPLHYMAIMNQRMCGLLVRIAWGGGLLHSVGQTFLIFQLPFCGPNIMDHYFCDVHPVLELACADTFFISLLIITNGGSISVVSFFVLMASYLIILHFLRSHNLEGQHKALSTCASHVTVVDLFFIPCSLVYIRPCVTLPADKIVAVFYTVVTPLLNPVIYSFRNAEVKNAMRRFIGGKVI
Outline: as §1

[3] = biological target: T3, OR4X2 (Homo sapiens) (UniProt Q8NGF9)
T3 sequence (whole entry): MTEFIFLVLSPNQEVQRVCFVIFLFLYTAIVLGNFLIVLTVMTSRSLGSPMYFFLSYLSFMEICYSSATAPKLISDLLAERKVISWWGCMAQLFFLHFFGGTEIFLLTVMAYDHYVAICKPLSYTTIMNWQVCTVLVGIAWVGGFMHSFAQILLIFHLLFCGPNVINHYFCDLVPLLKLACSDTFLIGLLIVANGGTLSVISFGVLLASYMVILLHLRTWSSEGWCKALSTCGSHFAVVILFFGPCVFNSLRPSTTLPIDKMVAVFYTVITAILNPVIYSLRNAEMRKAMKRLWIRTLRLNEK
Outline: as §1

[4] = biological target: T4, OR51A2 (Homo sapiens) (UniProt Q8NGJ7)
T4 sequence (whole entry): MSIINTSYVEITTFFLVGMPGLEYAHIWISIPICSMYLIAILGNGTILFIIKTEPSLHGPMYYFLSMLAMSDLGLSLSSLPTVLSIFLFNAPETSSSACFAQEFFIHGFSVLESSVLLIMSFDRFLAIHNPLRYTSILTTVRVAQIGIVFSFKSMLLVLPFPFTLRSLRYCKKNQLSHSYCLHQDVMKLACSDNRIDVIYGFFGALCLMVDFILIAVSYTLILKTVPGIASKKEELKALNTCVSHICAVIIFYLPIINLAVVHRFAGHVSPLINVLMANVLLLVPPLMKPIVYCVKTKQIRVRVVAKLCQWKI
Outline: as §1

[5] = biological target: T5, OR51A4 (Homo sapiens) (UniProt Q8NGJ6)
T5 sequence (whole entry): T4 sequence (whole entry) with G59E, T94I, S97N, S167N, P227L, E235Q, G267R, M288T, K289N, W311R
Outline: as §1

[6] = biological target: T6, OR51A7 (Homo sapiens) (UniProt Q8NH64)
T6 sequence (whole entry): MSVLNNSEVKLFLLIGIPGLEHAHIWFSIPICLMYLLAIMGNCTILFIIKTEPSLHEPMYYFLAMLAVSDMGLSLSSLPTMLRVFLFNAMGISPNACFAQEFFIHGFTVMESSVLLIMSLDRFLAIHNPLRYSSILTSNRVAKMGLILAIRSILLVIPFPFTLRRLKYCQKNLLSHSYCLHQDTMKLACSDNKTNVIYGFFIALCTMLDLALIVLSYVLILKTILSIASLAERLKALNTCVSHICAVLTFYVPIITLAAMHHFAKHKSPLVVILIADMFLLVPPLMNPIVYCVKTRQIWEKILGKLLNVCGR
Outline: as §1

[7] = biological target: T7, OR51B2 (Homo sapiens) (UniProt Q9Y5P1)
T7 sequence (whole entry): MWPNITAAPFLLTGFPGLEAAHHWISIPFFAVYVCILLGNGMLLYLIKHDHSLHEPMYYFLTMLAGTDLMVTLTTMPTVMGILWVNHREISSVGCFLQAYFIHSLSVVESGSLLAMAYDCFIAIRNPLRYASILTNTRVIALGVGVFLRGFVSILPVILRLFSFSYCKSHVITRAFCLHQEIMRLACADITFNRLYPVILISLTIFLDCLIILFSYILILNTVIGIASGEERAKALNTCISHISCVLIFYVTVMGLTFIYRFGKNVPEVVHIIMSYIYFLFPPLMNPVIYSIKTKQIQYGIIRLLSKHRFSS
Outline: as §1

[8] = biological target: T8, OR51B4 (Homo sapiens) (UniProt Q9Y5P0)
T8 sequence (whole entry): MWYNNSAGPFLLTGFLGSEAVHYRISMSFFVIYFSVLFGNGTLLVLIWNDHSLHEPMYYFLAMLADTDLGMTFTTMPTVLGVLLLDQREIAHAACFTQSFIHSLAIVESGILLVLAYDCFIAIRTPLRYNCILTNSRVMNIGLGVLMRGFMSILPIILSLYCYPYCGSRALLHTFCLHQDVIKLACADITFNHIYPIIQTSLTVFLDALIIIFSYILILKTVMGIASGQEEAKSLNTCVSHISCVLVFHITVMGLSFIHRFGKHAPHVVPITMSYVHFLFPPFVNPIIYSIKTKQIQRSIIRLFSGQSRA
Outline: as §1

[9] = biological target: T9, OR51B5 (Homo sapiens) (UniProt Q9H339)
T9 sequence (whole entry): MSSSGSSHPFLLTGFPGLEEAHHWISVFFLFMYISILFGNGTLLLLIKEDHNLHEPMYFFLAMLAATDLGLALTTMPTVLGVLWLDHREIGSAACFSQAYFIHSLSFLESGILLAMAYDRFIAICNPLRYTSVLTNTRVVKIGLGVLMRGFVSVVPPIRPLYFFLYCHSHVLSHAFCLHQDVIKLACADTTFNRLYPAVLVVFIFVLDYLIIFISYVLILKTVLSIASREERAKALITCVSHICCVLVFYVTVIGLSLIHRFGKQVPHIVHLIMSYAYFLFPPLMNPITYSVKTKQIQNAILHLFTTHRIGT
Outline: as §1

[10] = biological target: T10, OR51B6 (Homo sapiens) (UniProt Q9H340)
T10 sequence (whole entry): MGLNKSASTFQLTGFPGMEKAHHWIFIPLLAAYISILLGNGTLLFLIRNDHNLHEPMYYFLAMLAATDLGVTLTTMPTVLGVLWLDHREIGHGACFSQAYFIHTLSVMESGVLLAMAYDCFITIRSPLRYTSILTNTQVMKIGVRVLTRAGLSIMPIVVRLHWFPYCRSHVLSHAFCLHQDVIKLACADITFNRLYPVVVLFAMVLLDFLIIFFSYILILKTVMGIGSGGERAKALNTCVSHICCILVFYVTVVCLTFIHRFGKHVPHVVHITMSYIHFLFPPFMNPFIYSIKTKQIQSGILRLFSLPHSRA
Outline: as §1

[11] = biological target: T11, OR51D1 (Homo sapiens) (UniProt Q8NGF3)
T11 sequence (whole entry): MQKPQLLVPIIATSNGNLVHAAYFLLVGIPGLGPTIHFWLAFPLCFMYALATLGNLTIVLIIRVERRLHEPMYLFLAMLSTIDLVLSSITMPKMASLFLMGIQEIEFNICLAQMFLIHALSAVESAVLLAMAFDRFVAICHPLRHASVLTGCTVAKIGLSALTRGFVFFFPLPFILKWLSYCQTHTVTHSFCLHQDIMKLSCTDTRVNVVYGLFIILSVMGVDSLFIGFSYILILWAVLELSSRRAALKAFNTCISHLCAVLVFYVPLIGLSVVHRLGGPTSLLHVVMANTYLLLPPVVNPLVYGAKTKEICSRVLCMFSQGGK
Outline: as §1

[12] = biological target: T12, OR51E1 (Homo sapiens) (UniProt Q8TCB6)
T12 sequence (whole entry): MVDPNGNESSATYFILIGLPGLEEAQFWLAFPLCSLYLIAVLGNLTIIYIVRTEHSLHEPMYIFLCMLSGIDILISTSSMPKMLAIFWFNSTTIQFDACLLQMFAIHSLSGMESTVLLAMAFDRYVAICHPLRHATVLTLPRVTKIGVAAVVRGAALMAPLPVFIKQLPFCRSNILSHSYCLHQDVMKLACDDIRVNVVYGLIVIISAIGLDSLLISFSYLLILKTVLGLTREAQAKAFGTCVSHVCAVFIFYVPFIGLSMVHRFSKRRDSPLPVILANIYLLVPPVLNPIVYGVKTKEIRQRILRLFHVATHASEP
Outline: as §1

[13] = biological target: T13, OR51E2 (Homo sapiens) (UniProt Q9H255)
T13 sequence (whole entry): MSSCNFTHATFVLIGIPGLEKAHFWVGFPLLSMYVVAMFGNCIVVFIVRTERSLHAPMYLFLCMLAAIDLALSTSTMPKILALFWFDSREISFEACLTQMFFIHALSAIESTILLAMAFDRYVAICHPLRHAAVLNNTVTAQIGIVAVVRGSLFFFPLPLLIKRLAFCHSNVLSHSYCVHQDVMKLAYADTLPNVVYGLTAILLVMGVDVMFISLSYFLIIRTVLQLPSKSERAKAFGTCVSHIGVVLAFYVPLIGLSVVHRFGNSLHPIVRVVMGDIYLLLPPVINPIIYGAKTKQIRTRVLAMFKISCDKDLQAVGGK
Outline: as §1

[14] = biological target: T14, OR51F1 (Homo sapiens) (UniProt A6NGY5)
T14 sequence (whole entry): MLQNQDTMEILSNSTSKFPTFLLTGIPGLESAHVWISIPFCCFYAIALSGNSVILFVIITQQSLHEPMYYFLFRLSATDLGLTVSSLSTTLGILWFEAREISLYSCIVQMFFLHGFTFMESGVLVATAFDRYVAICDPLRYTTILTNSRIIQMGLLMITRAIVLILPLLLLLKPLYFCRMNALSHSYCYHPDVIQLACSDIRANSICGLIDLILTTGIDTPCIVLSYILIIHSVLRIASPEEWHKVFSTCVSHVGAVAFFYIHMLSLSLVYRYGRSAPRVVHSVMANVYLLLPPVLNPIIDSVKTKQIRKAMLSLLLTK
Outline: as §1

[15] = biological target: T15, OR51F2 (Homo sapiens) (UniProt Q8NH61)
T15 sequence (whole entry): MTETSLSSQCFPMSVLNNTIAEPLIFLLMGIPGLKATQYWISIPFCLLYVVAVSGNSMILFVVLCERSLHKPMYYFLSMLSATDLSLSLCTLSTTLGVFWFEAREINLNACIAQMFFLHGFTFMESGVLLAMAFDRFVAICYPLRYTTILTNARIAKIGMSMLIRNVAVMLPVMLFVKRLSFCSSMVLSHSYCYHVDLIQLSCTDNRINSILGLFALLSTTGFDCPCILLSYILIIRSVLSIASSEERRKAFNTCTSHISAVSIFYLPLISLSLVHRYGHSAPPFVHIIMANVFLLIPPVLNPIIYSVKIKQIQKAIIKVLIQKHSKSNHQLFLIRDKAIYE
Outline: as §1

[16] = biological target: T16, OR51G1 (Homo sapiens) (UniProt Q8NGK1)
T16 sequence (whole entry): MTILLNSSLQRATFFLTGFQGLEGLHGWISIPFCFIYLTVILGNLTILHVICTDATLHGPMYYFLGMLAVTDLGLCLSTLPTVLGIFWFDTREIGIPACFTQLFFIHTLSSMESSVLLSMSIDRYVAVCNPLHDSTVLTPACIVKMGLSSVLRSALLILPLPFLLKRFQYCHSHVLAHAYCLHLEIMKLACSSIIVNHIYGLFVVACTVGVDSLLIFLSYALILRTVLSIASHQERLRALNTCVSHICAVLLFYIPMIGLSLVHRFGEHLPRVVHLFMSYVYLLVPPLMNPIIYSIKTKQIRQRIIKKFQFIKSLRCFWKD
Outline: as §1

[17] = biological target: T17, OR51G2 (Homo sapiens) (UniProt Q8NGK0)
T17 sequence (whole entry): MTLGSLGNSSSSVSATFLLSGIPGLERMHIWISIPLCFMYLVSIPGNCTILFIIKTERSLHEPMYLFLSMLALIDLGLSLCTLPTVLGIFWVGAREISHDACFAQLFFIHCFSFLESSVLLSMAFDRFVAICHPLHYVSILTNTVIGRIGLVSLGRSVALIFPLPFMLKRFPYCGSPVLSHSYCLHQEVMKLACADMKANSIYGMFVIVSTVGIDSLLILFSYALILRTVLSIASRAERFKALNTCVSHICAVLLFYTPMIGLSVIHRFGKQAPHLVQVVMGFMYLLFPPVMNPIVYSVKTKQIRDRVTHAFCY
Outline: as §1

[18] = biological target: T18, OR51I1 (Homo sapiens) (UniProt Q9H343)
T18 sequence (whole entry): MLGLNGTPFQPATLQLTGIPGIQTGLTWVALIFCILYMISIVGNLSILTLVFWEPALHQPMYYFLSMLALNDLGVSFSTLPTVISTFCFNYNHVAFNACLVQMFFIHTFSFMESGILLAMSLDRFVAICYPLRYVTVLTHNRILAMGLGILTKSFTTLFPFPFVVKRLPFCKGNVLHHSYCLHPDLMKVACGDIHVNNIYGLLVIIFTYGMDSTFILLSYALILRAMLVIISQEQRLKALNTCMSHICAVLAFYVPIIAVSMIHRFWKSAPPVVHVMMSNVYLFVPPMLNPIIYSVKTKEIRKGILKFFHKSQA
Outline: as §1

Measured: odorant receptor agonist call;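 note: active if original authors judged signal statistically different from baseline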

CCC(S)C(C)CO (stereo not drawn)
inactive: [1] | [2] | [3] | [4] | [5] | [6] | [7] | [8] | [9] | [10] | [11] | [12] | [13] | [14] | [15] | [16] | [17] | [18]
